Data published in ChEMBL document CHEMBL4828713, “DNA-Encoded Library Hit Confirmation: Bridging the Gap Between On-DNA and Off-DNA Chemistry” (ACS Med Chem Lett, 2021).
Blank lines part the entries; values can stand above or below the compound they belong to.

Key:
[1] = target: T1, Receptor-interacting serine/threonine-protein kinase 2 (Homo sapiens, UniProt O43353); assay: Inhibition of RIP2 (unknown origin) by fluorescence polarization based binding assay
[2] = target: T1, Receptor-interacting serine/threonine-protein kinase 2; assay: Relative binding affinity to RIP2 (unknown origin) by affinity selection mass spectrometry analysis
How it was run: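 Test material was freed from the DNA headpiece by cleaving the tetrahydropyranyl linker with 0.1% formic acid at 60 °C for 1 h. The released compound was then tested by affinity selection mass spectrometry, and binding was expressed as relative binding affinity (%RBA).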

[3] = target: T1, Receptor-interacting serine/threonine-protein kinase 2; assay: Inhibition of RIP2 (unknown origin) by biochemical assay
[4] = target: T1, Receptor-interacting serine/threonine-protein kinase 2; assay: Inhibition of RIP2 (unknown origin)
[5] = target: Epidermal growth factor receptor (Homo sapiens, UniProt P00533); assay: Inhibition of EGFR (unknown origin)
Chain of Epidermal growth factor receptor (P00533 whole entry): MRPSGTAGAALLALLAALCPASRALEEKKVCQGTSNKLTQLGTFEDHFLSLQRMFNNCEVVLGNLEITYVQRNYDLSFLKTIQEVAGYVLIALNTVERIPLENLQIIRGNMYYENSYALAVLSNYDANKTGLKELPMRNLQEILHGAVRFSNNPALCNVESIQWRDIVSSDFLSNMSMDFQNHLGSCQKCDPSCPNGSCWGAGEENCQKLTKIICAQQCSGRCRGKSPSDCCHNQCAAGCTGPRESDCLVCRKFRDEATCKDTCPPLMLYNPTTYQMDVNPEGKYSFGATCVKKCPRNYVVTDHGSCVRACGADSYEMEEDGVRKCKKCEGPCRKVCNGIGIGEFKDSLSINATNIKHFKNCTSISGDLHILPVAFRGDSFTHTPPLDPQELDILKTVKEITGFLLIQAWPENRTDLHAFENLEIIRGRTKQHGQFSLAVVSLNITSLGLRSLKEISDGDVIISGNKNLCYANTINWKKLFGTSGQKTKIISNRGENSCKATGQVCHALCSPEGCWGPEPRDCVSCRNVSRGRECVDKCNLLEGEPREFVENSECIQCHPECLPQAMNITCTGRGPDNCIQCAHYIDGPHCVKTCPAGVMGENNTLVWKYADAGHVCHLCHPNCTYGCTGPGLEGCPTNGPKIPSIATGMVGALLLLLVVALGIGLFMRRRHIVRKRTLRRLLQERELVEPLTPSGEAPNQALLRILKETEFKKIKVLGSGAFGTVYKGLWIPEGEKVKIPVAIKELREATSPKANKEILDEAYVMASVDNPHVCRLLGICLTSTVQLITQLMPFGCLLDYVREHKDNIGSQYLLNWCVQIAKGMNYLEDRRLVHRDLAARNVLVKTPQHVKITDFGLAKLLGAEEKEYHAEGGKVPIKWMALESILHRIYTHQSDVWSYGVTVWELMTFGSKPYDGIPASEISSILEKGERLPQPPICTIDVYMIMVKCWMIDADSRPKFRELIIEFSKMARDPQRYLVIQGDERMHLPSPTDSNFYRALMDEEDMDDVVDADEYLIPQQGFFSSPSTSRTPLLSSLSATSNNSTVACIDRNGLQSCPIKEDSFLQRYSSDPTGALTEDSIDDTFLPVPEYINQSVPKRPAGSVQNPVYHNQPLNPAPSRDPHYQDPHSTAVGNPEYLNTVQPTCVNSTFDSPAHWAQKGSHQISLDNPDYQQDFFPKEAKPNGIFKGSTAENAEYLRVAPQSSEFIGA

TGF-beta receptor type-1 = target: T2, TGF-beta receptor type-1 (Homo sapiens, UniProt P36897); assay: Inhibition of ALK5 (unknown origin)
T2 sequence (P36897 whole entry): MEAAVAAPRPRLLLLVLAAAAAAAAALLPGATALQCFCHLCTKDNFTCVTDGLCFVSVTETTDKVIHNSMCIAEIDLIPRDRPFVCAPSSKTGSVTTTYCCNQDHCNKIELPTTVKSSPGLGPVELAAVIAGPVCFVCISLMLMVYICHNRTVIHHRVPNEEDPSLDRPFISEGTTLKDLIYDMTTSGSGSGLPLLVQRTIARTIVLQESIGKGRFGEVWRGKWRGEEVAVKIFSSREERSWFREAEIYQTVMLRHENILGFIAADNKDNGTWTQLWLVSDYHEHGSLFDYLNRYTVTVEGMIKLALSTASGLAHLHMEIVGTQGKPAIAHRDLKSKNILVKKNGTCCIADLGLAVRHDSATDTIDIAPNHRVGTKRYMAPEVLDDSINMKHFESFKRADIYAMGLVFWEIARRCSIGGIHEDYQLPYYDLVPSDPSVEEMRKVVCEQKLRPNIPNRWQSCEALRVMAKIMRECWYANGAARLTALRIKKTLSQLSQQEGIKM

[6] = target: Vascular endothelial growth factor receptor 2 (Homo sapiens, UniProt P35968); assay: Inhibition of VEGFR2 (unknown origin)
Chain of Vascular endothelial growth factor receptor 2 (P35968 whole entry): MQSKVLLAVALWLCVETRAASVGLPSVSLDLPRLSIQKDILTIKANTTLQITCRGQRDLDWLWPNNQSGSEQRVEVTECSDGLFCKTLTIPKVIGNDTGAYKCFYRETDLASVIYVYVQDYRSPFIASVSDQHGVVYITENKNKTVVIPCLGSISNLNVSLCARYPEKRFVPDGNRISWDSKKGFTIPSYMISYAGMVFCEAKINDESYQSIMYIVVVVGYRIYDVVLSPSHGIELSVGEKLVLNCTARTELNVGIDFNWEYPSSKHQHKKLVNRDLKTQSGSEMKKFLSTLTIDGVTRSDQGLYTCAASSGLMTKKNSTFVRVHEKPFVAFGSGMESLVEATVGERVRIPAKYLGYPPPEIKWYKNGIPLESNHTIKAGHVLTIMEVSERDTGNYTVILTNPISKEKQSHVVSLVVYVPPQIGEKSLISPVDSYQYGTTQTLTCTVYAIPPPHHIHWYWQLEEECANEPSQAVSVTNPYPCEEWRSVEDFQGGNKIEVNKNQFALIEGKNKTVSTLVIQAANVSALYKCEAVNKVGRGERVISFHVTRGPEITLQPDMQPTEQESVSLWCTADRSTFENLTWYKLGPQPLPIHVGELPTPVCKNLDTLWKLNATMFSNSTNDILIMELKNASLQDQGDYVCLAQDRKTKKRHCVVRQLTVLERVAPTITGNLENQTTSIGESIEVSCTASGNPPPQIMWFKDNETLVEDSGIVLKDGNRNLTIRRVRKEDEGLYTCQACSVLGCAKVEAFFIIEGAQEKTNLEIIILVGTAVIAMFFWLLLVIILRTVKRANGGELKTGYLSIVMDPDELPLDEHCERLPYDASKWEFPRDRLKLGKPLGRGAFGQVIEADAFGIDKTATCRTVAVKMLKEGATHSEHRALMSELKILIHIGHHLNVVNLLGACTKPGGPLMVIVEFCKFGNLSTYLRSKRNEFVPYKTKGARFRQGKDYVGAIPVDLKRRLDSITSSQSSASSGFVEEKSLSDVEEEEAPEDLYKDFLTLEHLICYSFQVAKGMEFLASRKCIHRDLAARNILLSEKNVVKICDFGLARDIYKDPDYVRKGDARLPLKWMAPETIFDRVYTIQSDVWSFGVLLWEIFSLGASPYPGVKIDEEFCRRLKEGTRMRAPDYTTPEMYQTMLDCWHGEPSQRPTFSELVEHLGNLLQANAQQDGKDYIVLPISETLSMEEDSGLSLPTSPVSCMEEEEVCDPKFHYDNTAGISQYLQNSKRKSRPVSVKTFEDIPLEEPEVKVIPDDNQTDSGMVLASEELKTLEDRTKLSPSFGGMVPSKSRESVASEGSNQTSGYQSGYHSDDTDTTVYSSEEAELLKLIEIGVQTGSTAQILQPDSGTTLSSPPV

T1 sequence (O43353 whole entry): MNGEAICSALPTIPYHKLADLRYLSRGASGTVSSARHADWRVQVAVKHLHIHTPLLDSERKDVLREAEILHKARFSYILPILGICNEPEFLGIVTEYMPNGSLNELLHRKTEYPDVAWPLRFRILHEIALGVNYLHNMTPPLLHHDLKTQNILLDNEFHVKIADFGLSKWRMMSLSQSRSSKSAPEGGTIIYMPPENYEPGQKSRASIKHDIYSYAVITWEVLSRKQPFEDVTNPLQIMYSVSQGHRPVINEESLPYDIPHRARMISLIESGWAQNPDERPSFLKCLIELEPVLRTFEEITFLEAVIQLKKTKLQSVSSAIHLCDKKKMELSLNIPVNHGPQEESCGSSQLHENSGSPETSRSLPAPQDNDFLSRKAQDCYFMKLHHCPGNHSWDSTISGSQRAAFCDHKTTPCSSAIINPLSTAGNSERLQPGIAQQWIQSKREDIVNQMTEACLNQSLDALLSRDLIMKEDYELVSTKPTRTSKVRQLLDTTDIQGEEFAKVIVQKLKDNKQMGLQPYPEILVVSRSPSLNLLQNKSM

- IC50 [4]: 16 nM
- IC50 [5]: 2500 nM
- IC50 (TGF-beta receptor type-1): 2500 nM
- IC50 [6]: 16 nM
Compound: c1ccc(-c2ccc3c(Nc4ccc5scnc5c4)ccnc3c2)cc1

- RBA [2]: 70%
Compound: NC(=O)c1cc(C=O)cc(-c2ccc3c(Nc4ccc5scnc5c4)ccnc3c2)c1

- RBA [2]: 58%
Compound: NC(=O)c1cc(CNc2ccc3scnc3c2)cc(-c2ccc3c(Nc4ccc5scnc5c4)ccnc3c2)c1

- IC50 [4]: 6 nM
- IC50 [5]: 100 nM
- IC50 (TGF-beta receptor type-1): 79 nM
- IC50 [6]: < 1 nM
Compound: Oc1cc(Nc2ccnc3cc(-c4ccccc4)ccc23)ccc1Cl

Second part, the compound before the results:

Compound: COCCNC(=O)c1cc(CNc2ccc(Cl)c(O)c2)cc(-c2ccc3c(Cl)ccnc3c2)c1
- IC50 [1]: > 50000 nM

Compound: COCCn1c(-c2cnc(-c3ccc(Cl)cc3)[nH]2)nc2cc(C(=O)NCCO)ccc21
- RBA [2]: 30%

Compound: COCCNC(=O)c1cc(CNc2ccc(Cl)c(O)c2)cc(-c2ccc3c(Nc4ccc(Cl)c(O)c4)ccnc3c2)c1
- IC50 [3]: 6 nM
